Reference: article PMC6067823 (Organic & biomolecular chemistry, 2018)
“Also recorded” adds a separate entry of the source.

What was measured:
rat OR-I7 = details: cited from earlier work; for Function at rodent OR-I7 (agonist or antagonist), in words: rat OR-I7, earlier study; for IC50: read-out: IC50 (antagonist, estimated)
rat ORs = details: cited from earlier work
mouse OR-I7 [1] = molecular target: T1, mouse OR-I7 (Mus musculus, UniProt Q9QWU6); assay: Hana3A GloSensor cAMP assay, inhibition of response to co-applied 5 µM octanal; type: cell-based; details: for Relative antagonist potency within the series, in words: side-by-side comparison, Figs. 3 and 4
T1 sequence (Q9QWU6 1-327): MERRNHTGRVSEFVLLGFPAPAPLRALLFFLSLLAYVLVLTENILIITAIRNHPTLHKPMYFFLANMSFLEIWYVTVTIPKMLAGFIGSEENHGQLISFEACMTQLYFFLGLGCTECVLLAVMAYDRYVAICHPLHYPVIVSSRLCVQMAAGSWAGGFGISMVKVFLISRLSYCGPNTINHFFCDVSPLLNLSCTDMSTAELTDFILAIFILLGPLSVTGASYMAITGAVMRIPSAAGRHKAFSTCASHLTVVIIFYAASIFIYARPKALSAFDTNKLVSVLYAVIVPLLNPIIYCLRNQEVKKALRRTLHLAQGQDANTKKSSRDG

mouse OR-I7 [2] = molecular target: T1, mouse OR-I7; assay: Hana3A GloSensor cAMP assay, compounds applied alone; type: cell-based; details: compound applied alone to Hana3A cells expressing mouse OR-I7
Method in brief: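 Hana3A cells were co-transfected with Rho-tagged mouse OR-I7 (80 ng/well), RTP1S, M3-R and pGloSensor-22F (10 ng/well each). At 18–24 h they were loaded with 2% GloSensor reagent for 2 h. Test compound was applied alone over a concentration range, and luminescence was read every 90 s for 24 min. Signal at 3–7.5 min was summed, baselined and normalized to octanal. Six replicates per plate, mean ± SEM.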

CC(C)=CCC[C@@H](C)CC=O (racemic) [citronellal]
Agonist activity at rat OR-I7 compared with octanal, in words (rat OR-I7; rat OR-I7): almost as good a rat OR-I7 agonist as octanal

CCCCCCCC=O [Compound 1, octanal]
Number of rat ORs activated (rat ORs): 33–55 | Function at rodent OR-I7 (agonist or antagonist), in words (rat OR-I7): agonists

O=CCC1CCCCC1 [Compound 2, cyclohexylethanal]
Response to octanal with co-applied compound (antagonism), in words (mouse OR-I7 [1]; increasing concentrations co-applied with constant 5 µM octanal): reduced in a dose-dependent manner | Function at rodent OR-I7 (agonist or antagonist), in words (rat OR-I7): antagonists | IC50 (rat OR-I7; rat OR-I7): 37 µM | Activation of mouse OR-I7 (agonist activity), in words (mouse OR-I7 [2]): not a mouse OR-I7 agonist

CCCCC=O [Compound 3, Pentanal]
Function at rodent OR-I7 (agonist or antagonist), in words (rat OR-I7): weak rat OR-I7 antagonist; also recorded: antagonists | IC50 (rat OR-I7; rat OR-I7): 460 µM

CCC1CCC(CC=O)CC1 (stereo not shown) [Compound 4, (4-ethylcyclohexyl)ethanal]
Function at rodent OR-I7 (agonist or antagonist), in words (rat OR-I7): agonists

CCC(C)CC=O (stereo not shown) [Compound 5]
Increase in antagonist potency relative to pentanal (mouse OR-I7 [1]; from estimated IC50s, 5 µM octanal, Fig. 3): 5 fold

CCC(CC)(CC)CC=O [Compound 8]
Relative antagonist potency within the series, in words (mouse OR-I7 [1]; 5 µM octanal): progressively decreased potency

CC1(CC=O)CCCCC1 [Compound 10]
Relative antagonist potency within the series, in words (mouse OR-I7 [1]; 5 µM octanal): unfavorable

CCC1(CC=O)CCCCC1 [Compound 11]
Relative antagonist potency within the series, in words (mouse OR-I7 [1]; 5 µM octanal): unfavorable

O=CCC12CC3CC(CC(C3)C1)C2 [Compound 12]
Antagonist potency weaker than compound 9 (mouse OR-I7 [1]; from estimated IC50s, 5 µM octanal, Fig. 4): 3 fold

CCCCCCC=O [heptanal]
Function at rodent OR-I7 (agonist or antagonist), in words (rat OR-I7): regained their ability to function as agonists
